Measurements from ChEMBL document CHEMBL1147441, “A new series of potent oxindole inhibitors of CDK2” (Bioorg Med Chem Lett, 2004).

What was measured:
[1] = target: Cyclin-dependent kinase 2/cyclin E (Homo sapiens, UniProt P24941); assay: In vitro inhibition of recombinant Cyclin Dependent Kinase-2/Cyclin E.; assay type: protein-complex assay
MDA-MB-435 = assay: In vitro inhibition of MDA MB 435 (human breast cancer) cell proliferation.; assay type: functional, cell-based
How it was run: (§1)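 MTT-based proliferation assay run on tumour cells. IC50 values were taken from a single experiment.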

SW480 = assay: In vitro inhibition of SW480 (human colon cancer) cell proliferation.; assay type: functional, cell-based; how it was run: as §1

Row | SMILES | IC50 [1] [nM] | IC50 (MDA-MB-435) [nM] | IC50 (SW480) [nM]
1 | COc1cc[nH]c1/C=C1\C(=O)Nc2ccc(F)c(I)c21 | 1000 | > 30000 | 
2 | CN[C@H](C#Cc1c(F)ccc2c1/C(=C/c1[nH]ccc1OC)C(=O)N2)CO | 8 | 349 | 100
3 | CNCC#Cc1c(F)ccc2c1/C(=C/c1[nH]ccc1OC)C(=O)N2 | 4 | 490 | 150
4 | CCN[C@H](C#Cc1c(F)ccc2c1/C(=C/c1[nH]ccc1OC)C(=O)N2)[C@@H](C)O | 18 | 1070 | 549
5 | COc1cc[nH]c1/C=C1\C(=O)Nc2ccc(F)c(C#C[C@H](N)CO)c21 | 3 | 320 | 270
